Laboratory results taken from publication PMC5557381 (European journal of medicinal chemistry, 2015).

Tests used:
[1] = test system: HCV IRES mediated translation; assay: HCV IRES mediated translation dual luciferase reporter assay in Huh7.5 cells; format: cell-based, Hepatitis C virus; conditions: data not shown
[2] = test system: anti-oxidant response element; assay: Host-factor reporter assay p3xARE-Luc in MH-14 cells; format: cell-based; conditions: 5, 10 and 25 µM, 48 h
In short: (§1)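 MH-14 hepatoma cells stably carrying an HCV gt 1b subgenomic replicon were transfected with 300 ng of the gene-specific luciferase reporter plasmid. At 16 h post-transfection, cells were exposed to test compound or to DMSO as control for 48 h. Luciferase activity was then read, with transfection efficiency normalised to Renilla luciferase expression.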

[3] = test system: interferon-stimulated response element; assay: Host-factor reporter assay pISRE-Luc in MH-14 cells; format: cell-based; conditions: 5, 10 and 25 µM, 48 h
In short: as §1

HCV NS3 helicase (NS3h) = HCV NS3 helicase (NS3h) (Hepatitis C virus genotype 1b, UniProt Q9WMX2); assay: Molecular beacon based NS3 helicase assay; format: biochemical; conditions: concentrations as high as 500 µM, data not shown
[4] = test system: MH-14 cells carrying stably replicating HCV sub genomic replicon gt 1b; assay: HCV RNA by quantitative RT-PCR in reporter free MH-14 cells; format: cell-based, Hepatitis C virus genotype 1b; conditions: Hepatitis C virus, GT1B, MH14, read-out: EC50, HCV RNA in MH-14 cells
heme oxygenase-1 = assay: Host-factor reporter assay pHO-1-Luc in MH-14 cells; format: cell-based; conditions: 5, 10 and 25 µM, 48 h
In short: as §1

cyclooxygenase-2 = assay: Host-factor reporter assay pCOX-2-FLuc in MH-14 cells; format: cell-based; conditions: 5, 10 and 25 µM, 48 h
In short: as §1

[5] = molecular target: HCV NS5B polymerase (NS5BCΔ21) (Hepatitis C virus genotype 1b, UniProt Q9WMX2); assay: NS5B RdRp primer-dependent elongation assay; format: biochemical; conditions: 50 µM, preliminary assay, data not shown

c1ccc(Cn2c(-c3ccccc3)cc3c2CCCC3)cc1 [Compound 39]
Effect on HCV IRES mediated translation [1]: no effect
Effect on anti-oxidant response element reporter [2]: no effect
Effect on interferon-stimulated response element reporter [3]: no effect
Inhibition of NS3 helicase unwinding of a DNA substrate (HCV NS3 helicase (NS3h)): no effect
EC50 [4]: 3.13 µM
Effect on heme oxygenase-1 reporter (heme oxygenase-1): no effect
Effect on cyclooxygenase-2 reporter (cyclooxygenase-2): no effect
Inhibition of NS5B RdRp activity [5]: no effect
